Active and inactive are the calls of the source. The rule behind the calls is not given here.
Key:
[1] = molecular target: Metabotropic glutamate receptor 2 (Homo sapiens) (UniProt Q14416); assay: Inhibition of mGluR2 expressed in CHO cells at 10 uM; assay type: cell-based
[2] = molecular target: T1, Metabotropic glutamate receptor 5 (Rattus norvegicus, UniProt P31424); assay: Antagonist activity at rat mGluR5 expressed in HEK293A cells assessed as inhibition of glutamate-induced calcium flux preincubated for 140 secs before glutamate challenge by calcium fluorescence assay; assay type: functional, cell-based, HEK293-A
In short: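 Functional read-out was receptor-induced intracellular calcium release, detected by calcium fluorescence. A kinetic imaging plate reader recorded calcium levels simultaneously in every well of 384-well plates. IC50 reported as ±SEM.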

[3] = molecular target: T1, Metabotropic glutamate receptor 5; assay: Displacement of [3HMPEP from rat cloned mGluR5 expressed in HEK293T cells by scintillation counting; assay type: cell-based, HEK-293T
In short: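 Radioligand displacement with [3H]MPEP, run through the NIMH Psychoactive Drug Screening Program. Receptor source was rat brain membranes or HEK293-T cells transfected with cloned rat mGluR5 cDNA. Ki reported as ±SEM.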

[4] = molecular target: Glutamate NMDA receptor (Rattus norvegicus) (UniProt P35439+Q00959+Q00960+Q00961+Q62645+Q8VHN2+Q9R1M7); assay: Displacement of [3H]MK801 from NMDA receptor in rat brain homogenate at 10 uM by scintillation counting; assay type: tissue-based
[5] = molecular target: Metabotropic glutamate receptor 8 (Homo sapiens) (UniProt O00222); assay: Inhibition of mGluR8 expressed in CHO cells at 10 uM; assay type: cell-based
[6] = molecular target: Metabotropic glutamate receptor 6 (Homo sapiens) (UniProt O15303); assay: Inhibition of mGluR6 expressed in CHO cells at 10 uM; assay type: cell-based
[7] = molecular target: Metabotropic glutamate receptor 1 (Homo sapiens) (UniProt Q13255); assay: Inhibition of mGluR1 expressed in CHO cells at 10 uM; assay type: cell-based
[8] = molecular target: Metabotropic glutamate receptor 4 (Homo sapiens) (UniProt Q14833); assay: Inhibition of mGluR4 expressed in CHO cells at 10 uM; assay type: cell-based
[9] = molecular target: Metabotropic glutamate receptor 5 (Rattus norvegicus) (UniProt P31424); conditions: HEK293-A, 0.0001 to 100 uM

Metabotropic glutamate receptor 4 (Homo sapiens), sequence (Q14833 whole entry): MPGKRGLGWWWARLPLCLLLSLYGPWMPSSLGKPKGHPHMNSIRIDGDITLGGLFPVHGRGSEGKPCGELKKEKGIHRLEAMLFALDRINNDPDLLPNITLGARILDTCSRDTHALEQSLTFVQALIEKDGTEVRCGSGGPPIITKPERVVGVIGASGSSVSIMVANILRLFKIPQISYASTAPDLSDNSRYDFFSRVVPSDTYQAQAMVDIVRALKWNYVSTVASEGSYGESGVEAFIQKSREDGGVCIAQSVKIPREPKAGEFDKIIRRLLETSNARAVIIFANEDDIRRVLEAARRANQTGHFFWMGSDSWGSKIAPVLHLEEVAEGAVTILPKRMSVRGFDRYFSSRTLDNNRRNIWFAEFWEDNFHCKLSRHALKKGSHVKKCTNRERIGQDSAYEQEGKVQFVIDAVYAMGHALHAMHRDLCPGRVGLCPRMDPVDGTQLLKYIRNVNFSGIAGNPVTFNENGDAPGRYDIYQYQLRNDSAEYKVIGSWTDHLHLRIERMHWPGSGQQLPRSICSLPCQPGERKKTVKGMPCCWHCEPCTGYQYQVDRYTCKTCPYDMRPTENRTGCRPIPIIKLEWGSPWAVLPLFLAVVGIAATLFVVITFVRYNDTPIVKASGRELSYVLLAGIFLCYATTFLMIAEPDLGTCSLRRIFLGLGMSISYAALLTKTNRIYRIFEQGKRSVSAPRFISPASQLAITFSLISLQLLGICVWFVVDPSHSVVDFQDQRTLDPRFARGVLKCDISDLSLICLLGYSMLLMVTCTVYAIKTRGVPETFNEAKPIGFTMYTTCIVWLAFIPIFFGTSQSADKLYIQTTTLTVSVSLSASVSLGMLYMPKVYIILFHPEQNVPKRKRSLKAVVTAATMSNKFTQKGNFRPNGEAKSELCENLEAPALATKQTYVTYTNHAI
Metabotropic glutamate receptor 6 (Homo sapiens), sequence (O15303 whole entry): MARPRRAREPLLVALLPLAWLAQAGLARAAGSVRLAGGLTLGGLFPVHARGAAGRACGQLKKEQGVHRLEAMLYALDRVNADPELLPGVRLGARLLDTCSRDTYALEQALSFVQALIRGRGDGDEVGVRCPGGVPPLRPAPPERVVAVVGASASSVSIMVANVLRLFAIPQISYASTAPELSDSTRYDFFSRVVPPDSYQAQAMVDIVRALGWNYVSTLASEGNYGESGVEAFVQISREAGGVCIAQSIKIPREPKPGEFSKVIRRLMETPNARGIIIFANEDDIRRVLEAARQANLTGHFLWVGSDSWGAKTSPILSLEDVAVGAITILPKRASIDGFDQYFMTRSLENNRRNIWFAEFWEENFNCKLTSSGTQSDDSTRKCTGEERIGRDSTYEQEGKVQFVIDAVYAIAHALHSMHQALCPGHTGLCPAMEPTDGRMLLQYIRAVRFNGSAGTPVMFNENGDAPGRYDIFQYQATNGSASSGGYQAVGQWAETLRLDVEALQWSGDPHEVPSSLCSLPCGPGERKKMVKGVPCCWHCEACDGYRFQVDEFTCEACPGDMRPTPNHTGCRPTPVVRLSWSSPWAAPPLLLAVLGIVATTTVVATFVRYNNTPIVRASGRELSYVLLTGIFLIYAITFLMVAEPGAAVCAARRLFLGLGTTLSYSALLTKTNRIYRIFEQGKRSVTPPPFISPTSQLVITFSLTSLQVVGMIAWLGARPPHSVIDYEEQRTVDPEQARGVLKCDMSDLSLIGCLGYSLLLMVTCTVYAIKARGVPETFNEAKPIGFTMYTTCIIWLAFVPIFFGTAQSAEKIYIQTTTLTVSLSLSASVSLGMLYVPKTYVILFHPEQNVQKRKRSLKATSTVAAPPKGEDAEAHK
Metabotropic glutamate receptor 1 (Homo sapiens), sequence (Q13255 19-1194 limits assumed): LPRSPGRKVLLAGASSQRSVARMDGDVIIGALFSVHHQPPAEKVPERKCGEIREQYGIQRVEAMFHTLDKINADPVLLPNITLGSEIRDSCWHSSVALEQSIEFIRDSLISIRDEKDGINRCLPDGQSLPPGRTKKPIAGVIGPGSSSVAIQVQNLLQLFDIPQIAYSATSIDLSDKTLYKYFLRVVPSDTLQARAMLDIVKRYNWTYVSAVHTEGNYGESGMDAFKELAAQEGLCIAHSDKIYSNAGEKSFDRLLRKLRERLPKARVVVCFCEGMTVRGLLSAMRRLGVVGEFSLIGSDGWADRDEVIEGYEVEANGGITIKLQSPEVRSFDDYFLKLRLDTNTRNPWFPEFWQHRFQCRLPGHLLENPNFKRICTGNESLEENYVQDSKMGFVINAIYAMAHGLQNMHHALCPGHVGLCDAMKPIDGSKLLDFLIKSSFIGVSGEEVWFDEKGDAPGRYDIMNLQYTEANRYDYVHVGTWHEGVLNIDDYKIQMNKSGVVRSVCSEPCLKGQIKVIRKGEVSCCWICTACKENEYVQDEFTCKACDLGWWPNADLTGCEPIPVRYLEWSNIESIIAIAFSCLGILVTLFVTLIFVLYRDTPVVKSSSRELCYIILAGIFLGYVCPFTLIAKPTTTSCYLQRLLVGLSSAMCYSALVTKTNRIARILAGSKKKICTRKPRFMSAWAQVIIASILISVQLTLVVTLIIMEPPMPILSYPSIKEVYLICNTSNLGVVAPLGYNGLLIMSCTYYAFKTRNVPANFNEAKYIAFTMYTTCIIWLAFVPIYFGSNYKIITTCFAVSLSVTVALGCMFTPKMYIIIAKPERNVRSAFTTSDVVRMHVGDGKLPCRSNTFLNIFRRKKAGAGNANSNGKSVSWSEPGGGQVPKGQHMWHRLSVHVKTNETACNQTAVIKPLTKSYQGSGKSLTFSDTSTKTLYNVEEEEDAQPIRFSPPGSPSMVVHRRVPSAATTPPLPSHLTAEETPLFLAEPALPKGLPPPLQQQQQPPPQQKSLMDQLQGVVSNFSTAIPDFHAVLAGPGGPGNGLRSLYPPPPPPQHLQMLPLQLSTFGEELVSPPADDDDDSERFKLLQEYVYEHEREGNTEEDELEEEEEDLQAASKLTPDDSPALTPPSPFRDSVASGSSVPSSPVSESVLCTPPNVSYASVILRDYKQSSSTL
Metabotropic glutamate receptor 2 (Homo sapiens), sequence (Q14416 19-872 limits assumed): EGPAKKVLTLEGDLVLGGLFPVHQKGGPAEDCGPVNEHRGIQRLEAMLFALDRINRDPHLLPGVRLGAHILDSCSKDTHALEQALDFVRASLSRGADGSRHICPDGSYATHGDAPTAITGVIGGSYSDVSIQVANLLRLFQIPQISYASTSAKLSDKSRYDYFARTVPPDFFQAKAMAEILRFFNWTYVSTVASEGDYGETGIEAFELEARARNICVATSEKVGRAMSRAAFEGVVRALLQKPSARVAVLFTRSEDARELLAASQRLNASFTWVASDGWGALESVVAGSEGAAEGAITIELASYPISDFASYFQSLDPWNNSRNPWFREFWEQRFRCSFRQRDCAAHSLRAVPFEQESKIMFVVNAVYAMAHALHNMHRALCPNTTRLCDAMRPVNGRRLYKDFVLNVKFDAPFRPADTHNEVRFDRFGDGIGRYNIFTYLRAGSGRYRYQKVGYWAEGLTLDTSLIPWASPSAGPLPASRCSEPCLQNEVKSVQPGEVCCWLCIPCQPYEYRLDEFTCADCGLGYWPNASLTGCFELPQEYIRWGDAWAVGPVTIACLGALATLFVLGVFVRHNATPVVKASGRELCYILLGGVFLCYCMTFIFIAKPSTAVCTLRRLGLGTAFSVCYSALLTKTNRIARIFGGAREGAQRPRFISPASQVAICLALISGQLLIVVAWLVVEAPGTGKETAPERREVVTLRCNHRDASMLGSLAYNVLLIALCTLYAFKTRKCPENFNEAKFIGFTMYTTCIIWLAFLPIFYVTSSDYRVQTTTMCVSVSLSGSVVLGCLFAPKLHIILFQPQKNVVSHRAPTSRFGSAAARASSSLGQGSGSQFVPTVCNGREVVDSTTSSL
T1 sequence (P31424 whole entry): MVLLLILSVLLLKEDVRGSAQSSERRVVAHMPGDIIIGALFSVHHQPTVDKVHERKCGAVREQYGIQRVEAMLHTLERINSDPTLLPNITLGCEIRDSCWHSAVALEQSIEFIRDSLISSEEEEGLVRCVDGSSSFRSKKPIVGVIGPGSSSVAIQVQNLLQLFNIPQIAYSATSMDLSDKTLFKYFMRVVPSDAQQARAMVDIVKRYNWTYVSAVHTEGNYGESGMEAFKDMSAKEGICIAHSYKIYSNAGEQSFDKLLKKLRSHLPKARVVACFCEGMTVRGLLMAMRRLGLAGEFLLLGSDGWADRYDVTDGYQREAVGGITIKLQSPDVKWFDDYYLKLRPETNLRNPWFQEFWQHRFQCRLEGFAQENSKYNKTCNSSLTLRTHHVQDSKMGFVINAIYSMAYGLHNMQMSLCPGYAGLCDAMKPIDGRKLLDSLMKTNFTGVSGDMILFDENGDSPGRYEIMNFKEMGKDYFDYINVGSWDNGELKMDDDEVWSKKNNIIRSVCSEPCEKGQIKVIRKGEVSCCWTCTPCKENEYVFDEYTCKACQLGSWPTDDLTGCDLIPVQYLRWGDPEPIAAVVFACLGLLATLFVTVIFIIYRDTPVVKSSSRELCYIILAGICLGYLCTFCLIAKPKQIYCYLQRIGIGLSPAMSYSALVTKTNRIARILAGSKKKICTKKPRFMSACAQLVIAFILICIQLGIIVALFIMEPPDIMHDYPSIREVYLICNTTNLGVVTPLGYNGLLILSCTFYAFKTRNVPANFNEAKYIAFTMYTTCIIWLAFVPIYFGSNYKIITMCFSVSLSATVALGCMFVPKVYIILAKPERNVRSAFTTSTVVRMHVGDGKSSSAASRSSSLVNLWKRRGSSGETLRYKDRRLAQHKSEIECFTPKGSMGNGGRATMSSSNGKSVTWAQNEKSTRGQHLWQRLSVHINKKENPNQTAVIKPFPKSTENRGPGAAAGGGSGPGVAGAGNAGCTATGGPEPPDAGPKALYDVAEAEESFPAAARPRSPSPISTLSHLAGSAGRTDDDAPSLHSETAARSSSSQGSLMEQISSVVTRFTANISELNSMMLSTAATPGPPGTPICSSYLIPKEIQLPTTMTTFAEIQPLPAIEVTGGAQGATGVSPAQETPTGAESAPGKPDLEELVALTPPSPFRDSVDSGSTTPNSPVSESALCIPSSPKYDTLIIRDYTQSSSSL

| inhibition [1] [%] | IC50 [2] [µM] | Ki [3] [µM] | Activity [4] | inhibition [5] [%] | inhibition [6] [%] | inhibition [7] [%] | inhibition [8] [%] | inhibition [9] [%] | Structure (SMILES) |
| --- | --- | --- | --- | --- | --- | --- | --- | --- | --- |
| < 50 | 7.84 | 0.862 | inactive | < 50 | < 50 | < 50 | < 50 | – | Cc1nc2cc(-c3ccc(OS(=O)(=O)C(F)(F)F)c(C#N)c3)ccc2s1 |
| < 50 | – | – | inactive | < 50 | < 50 | < 50 | < 50 | – | Cc1nc2cc(-c3cccc(C#N)c3)ccc2s1 |
| < 50 | 0.013 | 0.0015 | inactive | < 50 | < 50 | < 50 | < 50 | – | Cc1cccc(C#Cc2cncc(C#N)c2)n1 |
| < 50 | > 10 | 4.68 | inactive | < 50 | < 50 | < 50 | < 50 | – | Cc1nc2cc(-c3ccc(-c4ccc(F)cc4)c(C#N)c3)ccc2s1 |
| < 50 | 0.081 | 0.097 | inactive | < 50 | < 50 | < 50 | < 50 | – | Cc1ccc2ccc(-c3cnc(-c4ccccc4)c(C#N)c3)cc2n1 |
| < 50 | 0.294 | 0.596 | inactive | < 50 | < 50 | < 50 | < 50 | – | COCOc1ccc(-c2ccc3ccc(C)nc3c2)cc1C#N |
| < 50 | > 10 | 1.04 | inactive | < 50 | < 50 | < 50 | < 50 | – | Cc1ccc2ccc(-c3ccc(OCc4ccccc4)c(C#N)c3)cc2n1 |
| < 50 | 3.31 | > 10 | inactive | < 50 | < 50 | < 50 | < 50 | 50 | Cc1ccc2ccc(-c3cnc(Cl)c(C#N)c3)cc2n1 |
| < 50 | 1.25 | 0.097 | inactive | < 50 | < 50 | < 50 | < 50 | – | Cc1ccc2ccc(-c3ccc(-c4ccccc4)c(C#N)c3)cc2n1 |
| < 50 | 9.15 | 4.72 | inactive | < 50 | < 50 | < 50 | < 50 | – | Cc1ccc2ccc(-c3ccc(Cl)cc3C#N)cc2n1 |
| < 50 | – | – | inactive | < 50 | < 50 | < 50 | < 50 | – | Cc1nc(C#Cc2cccnc2)cs1 |
| < 50 | 1.34 | 0.73 | inactive | < 50 | < 50 | < 50 | < 50 | – | Cc1ccc2ccc(-c3ccc(-c4cccnc4)c(C#N)c3)cc2n1 |
| < 50 | > 10 | 7.13 | inactive | < 50 | < 50 | < 50 | < 50 | – | Cc1nc2cc(-c3ccc(OCc4ccccc4)c(C#N)c3)ccc2s1 |
| < 50 | 0.692 | 0.064 | inactive | < 50 | < 50 | < 50 | < 50 | – | Cc1ccc2ccc(-c3ccc(-c4ccc(F)cc4)c(C#N)c3)cc2n1 |
| < 50 | > 10 | > 10 | inactive | < 50 | < 50 | < 50 | < 50 | – | Cc1ccc2ccc(-c3ccc(O)c(C#N)c3)cc2n1 |
